L major viab: Leishmania major promastigote growth inhibition, primary screen | hit rate 9% among 200,000 | inhibition, % at 10 µM | Leishmania major promastigotes, resazurin fluorescence viability; in the data active = inhibition above about 50%;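 note: promastigotes grown with compound for 44 hours at 28 °C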
bCat KO growth: primary screen for growth suppressors in beta-catenin knockout HCT116 cells (colon tumor, human). viability, % at 10 µM. hit rate 1.5% among 140,000. HCT116 beta-catenin knockout viability, CellTiter-Glo, 60 h; hits give low values;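 active = viability at or under a set limit, the compound median less 4 SD, cut at about 6% in these data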;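 note: 0% = Hyamine 1622 control at 20 µM and 100% = untreated cell control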
Dynein cargo inh: inhibitors of GR-EGFP nuclear translocation, primary screen, dynein cargo transport inhibitor project, imaging, high-content, 3617.4 mouse cells; test concentration mostly 20 µM; stimulated with dexamethasone, 1 µM; hits give low values; z-score, hits read low; hit rate 0.47% among 220,000; AID 1381, 2008;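 active = plate z-score of nuclear minus cytoplasmic receptor signal below a set negative limit, without overly bright fluorescence or cell loss, cut at about -3.5 in these data, passing the limit was not always enough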;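 note: z-score of nuclear minus cytoplasmic ring GR-EGFP intensity difference per well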
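medium = tetracycline-free induction medium containing charcoal-stripped FBS | probe or stimulus = dexamethasone, 1.0 µM final | timing = 48 h induction, then 1 h compound, then 30 min agonist, 37 °C | detection = automated 10x imaging of fixed Hoechst-stained cells | read-out basis = nuclear versus cytoplasmic GR-EGFP signal, averaged per well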
Autophagy mod: autophagy modulators in MEF cells, primary screen, imaging, high-content, MEF GFP-LC3; MEF GFP-LC3 puncta imaging; test concentration mostly 10 µM; hit rate 0.98% among 190,000; calls only at 10 µM (by protocol);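 active = percentage of spot-positive cells more than 3 SD above its plate mean, without a fluorescence outlier flag or 80% toxicity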;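 note: spot-positive cell cutoff set from DMSO-treated cells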
HCT116 PTEN-null: growth suppression of PTEN-null HCT116, primary screen, cell-based, CellTiter-Glo; HCT116 PTEN-null viability, 60 h; hits give low values; viability, % at 10 µM; hit rate 1.2% among 140,000;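 active = viability at or below a set limit, 4 SD under the median of all tested compounds, cut at about 3.7% in these data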;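 note: PTEN knockout HCT116 line with beta catenin targeted HCT116 as companion control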
An asterisk follows results filed as active; i = inactive; nt = not tested or not shown; + = active, no number. Rows were chosen to be rich in hits. Some 9.2% of all compounds tested hit in one or more screens of this group.

SMILES	L major viab	bCat KO growth	Dynein cargo inh	Autophagy mod	HCT116 PTEN-null
Cc1cccc(N2C(=N)SCC2=O)c1C	54*	103	-0.57	i	94
Cc1ccc(CSC(Nc2ccc(F)cc2)=C(C#N)C#N)cc1	58*	9	1.7	i	7
COc1ccc(C(=O)N2CCCC(c3nc(-c4cccs4)no3)C2)cc1 (stereo not given)	9	78	0.89	i	77
Cc1cc(NC(=S)N(CCN2CCCCC2)Cc2ccco2)ccc1Cl	33	nt	-0.59	i	nt
C[n+]1c2n(c3ccccc31)N=C(c1cc(C(C)(C)C)c(O)c(C(C)(C)C)c1)CS2	100*	nt	-0.14	i	nt
COc1ccc(C(=O)Nc2nnc(CCS(=O)(=O)c3ccc(C)cc3)s2)cc1	-7	nt	-0.2	i	nt
CCCCCOc1ccc(C(=O)NC(CCC)C(=O)O)cc1 (stereo not given)	3	92	-0.79	i	89
Cc1cc(-c2ccc(/C=N/n3cnnc3)o2)ccc1Cl	65*	88	-0.93	i	85
Cc1nnsc1C(=O)N/N=C/c1ccccc1	42	95	0.27	i	99
CCOC(=O)C(C)(C)N(Cc1ccc(C)cc1)S(=O)(=O)c1ccc(Cl)c([N+](=O)[O-])c1	100*	0.9*	-0.37	i	0.8*
CCOC(=O)/C(=N\Nc1cc(Cl)ccc1Cl)N1CCOCC1	8	nt	-0.69	i	nt
COc1ccc(OC)c(S(=O)(=O)N2CCC(C(=O)Nc3cc(C)ccc3C)CC2)c1	0	91	-0.93	i	89
O=C(O)c1ccc(C2NCC(c3ccccc3Cl)c3c2[nH]c2ccccc32)cc1 (stereo not given)	-5	nt	-0.17	i	nt
COc1ccccc1N1CCN(C(CNS(=O)(=O)c2cc(F)ccc2F)c2cccnc2)CC1 (stereo not given)	90*	97	-0.15	i	91
CC(=O)c1cc2c(cc1N/C(=N/S(=O)(=O)c1ccc(C)cc1)c1ccc(Cl)cc1)OCO2	35	87	0.87	i	86
COc1ccc(Cl)cc1C(=O)Nn1c(C)nc2ccccc2c1=O	-3	95	0.54	i	83
CC1CCN(CC(O)COc2cccc(F)c2)CC1 (stereo not given)	66*	87	0.046	i	102
c1cc2ccc3ccc(CN4CCOCC4)c4ccc(c1)c2c34	4	85	-0.64	i	89
COc1cc(C(C)=O)ccc1OCCN1CCC(Cc2ccccc2)CC1	90*	nt	-0.8	i	nt
CCOc1cc(/C=C2/NC(=O)NC2=O)cc(Br)c1OCc1ccc(C(=O)O)cc1	4	nt	-0.72	+	nt
CN(C1=C(N2CCOCC2)C(=O)c2ccccc2C1=O)c1ccccc1	59*	47	-0.18	i	33
Cn1c(CN2CCCCC2)nc2cc(NC(=O)c3cccs3)ccc21	13	74	0.9	i	75
CC(=O)Nc1cccc(/C(C)=N/NS(=O)(=O)c2ccc(C)cc2)c1	0	nt	-0.52	i	nt
Cc1cc(S(=O)(=O)NCC(C)C)ccc1OCC(=O)NCC1CCCO1 (stereo not given)	59*	93	0.96	i	94
CCC(c1nnnn1C1CCCC1)N(Cc1cccs1)Cc1cc2cc(C)ccc2[nH]c1=O (stereo not given)	63*	4.0*	-0.46	i	3.0*
SMILES	L major viab	bCat KO growth	Dynein cargo inh	Autophagy mod	HCT116 PTEN-null
COc1ccc(N2CCN(C(=O)CCCN3C(=O)c4cccc5cccc(c45)C3=O)CC2)cc1	98*	87	0.59	i	90
O=C(NCCCn1ccnc1)C(=O)NCC(c1cccnc1)N1CCN(c2ccc(F)cc2)CC1 (stereo not given)	-1	94	0.61	i	89
CCNC(=S)N(CCc1ccccc1C)Cc1cc2cc(OC)c(OC)cc2[nH]c1=O	75*	78	0.4	i	87
Cc1ccc(S(=O)(=O)N2c3ccccc3CC2C)cc1 (stereo not given)	12	nt	-0.11	i	nt
OC(COc1cccc2ccccc12)CN1CCCC1 (stereo not given)	100*	95	-0.5	i	102
Cc1ccccc1Oc1ncnc2sccc12	-6	119	1.1	i	96
CCOC(=O)c1c(C)[nH]c(C)c1C(=O)COC(=O)c1cccc(S(=O)(=O)NC)c1	80*	83	-0.33	i	83
COc1ccc(S(=O)(=O)Nc2cc3c(C(C)=O)c(C)oc3c3ccccc23)cc1	24	19	0.49	+	19
COc1ccc([N+](=O)[O-])cc1NC(=O)C(C)N(C)Cc1ccc(Br)cc1 (stereo not given)	57*	75	-0.2	i	67
FC(F)(F)c1cc(-c2ccccn2)nc2cc(-c3ccccc3)nn12	nt	nt	-0.63	nt	nt
O=C(COC(=O)CC(c1ccccc1)c1ccccc1)Nc1c(F)cccc1F	50*	86	-0.65	i	89
CC(Cc1cccs1)NC(=O)Nc1cccc(Cl)c1 (stereo not given)	68*	64	-0.58	i	67
CCC(=O)Nc1ccc(C(=O)OCc2ccc(Cl)c(Cl)c2)cc1	65*	101	-0.25	i	98
O=S(=O)(c1cccc2nsnc12)N1CCN(C/C=C/c2ccccc2)CC1	81*	94	0.64	i	81
Cc1ccc(CNC(=S)Nc2cc(C)ccc2OC(F)F)cc1	20	nt	-0.24	i	nt
COc1ccc2nc(SCC(=O)Nc3ccccc3OC)[nH]c2c1	nt	nt	-0.42	nt	nt
OC(COc1ccc2c(c1)OCO2)CN1CCCCC1 (stereo not given)	-8	nt	1.9	i	nt
OC(COC(c1ccc(Cl)cc1)c1ccc(Cl)cc1)CN1CCCC1 (stereo not given)	100*	9	3.6	+	13
Cc1ccc(NC(=O)/C=C/c2cccs2)c([N+](=O)[O-])c1	-4	42	0.59	i	43
Oc1c(CN2CCOCC2)cc(COCc2ccccc2)c2cccnc12	100*	3.7*	-0.86	i	2.8*
Cc1sc2ncnc(OCC(=O)NCc3cccs3)c2c1C	-2	88	0.22	i	88
CCOC(=O)c1sc(C)c(C(=O)NCC(C)(C)CN(C)C)c1N	1	82	-1.3	i	83
O=C(Nc1nc(-c2ccccc2)cs1)C1CCCCN1S(=O)(=O)c1ccccc1 (stereo not given)	93*	43	-0.79	i	38
Cc1ccc(-c2nnc(SCC(=O)NC3CC3)n2N)cc1	nt	nt	-0.43	nt	nt
CC(=O)NC(=S)NNC(=O)COc1ccc(Br)cc1	87*	nt	-0.15	i	nt
Cc1cc(N2CCN(C)CC2)ccc1NC(=O)c1cccc(S(=O)(=O)N2CCc3ccccc3C2)c1	98*	nt	-0.29	i	nt
CCOC(=O)c1[nH]c(C)c(C(=O)c2cc(F)ccc2F)c1C	4	14	-0.47	+	13
CCOc1ccc(OCCCCN(C)C)cc1	38	94	2.8	i	89
Cc1c(Cl)c([N+](=O)[O-])nn1CCCC(=O)Nc1sc2c(c1C#N)CCC2	21	94	0.12	i	91

Screens deposited in PubChem BioAssay by several laboratories.
